Assay results reported in ChEMBL document CHEMBL1629474, “Massive screening yields novel and selective Trypanosoma cruzi triosephosphate isomerase dimer-interface-irreversible inhibitors with anti-trypanosomal activity” (Eur J Med Chem, 2010).
Active and inactive are the calls of the source. No rule for the calls is given here.

How the values were obtained:
[1] = target: Triosephosphate isomerase, glycosomal (Trypanosoma cruzi) (UniProt P52270); assay: Inhibition of Trypanosoma cruzi triosephosphate isomerase at 400 uM after 2 hrs
Method in brief: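 Recombinant E. coli-expressed enzyme, dialyzed into 100 mM triethanolamine/10 mM EDTA pH 7.4, was incubated with compound (DMSO stock) in 100 mM triethanolamine, 10 mM EDTA, pH 7.4, 10% DMSO at 36 °C for 2 h. An aliquot was then assayed for activity (glyceraldehyde 3-phosphate to dihydroxyacetone phosphate, α-glycerol phosphate dehydrogenase-coupled) with 5 ng enzyme. Irreversible inhibition was scored as loss of activity; means of two experiments.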

[2] = Selectivity for Trypanosoma cruzi triosephosphate isomerase over human triosephosphate isomerase
Trypanosoma cruzi = assay: Antiparasitic activity against Trypanosoma cruzi T2 epimastigotes assessed as growth inhibition at 25 uM after 5 days; assay type: functional
Method in brief: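 Late-log epimastigotes were grown axenically at 28 °C in BHI-tryptose with 5% fetal calf serum and seeded at 2×10^6/mL in medium containing compound (DMSO stock; final DMSO ≤1%, 1% DMSO control). Growth was read as A590 at day 0 and day 5. Inhibition = {1 − [(Ap − A0p)/(Ac − A0c)]} × 100. Means of two experiments.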

Triosephosphate isomerase, glycosomal (Trypanosoma cruzi), sequence (P52270 whole entry): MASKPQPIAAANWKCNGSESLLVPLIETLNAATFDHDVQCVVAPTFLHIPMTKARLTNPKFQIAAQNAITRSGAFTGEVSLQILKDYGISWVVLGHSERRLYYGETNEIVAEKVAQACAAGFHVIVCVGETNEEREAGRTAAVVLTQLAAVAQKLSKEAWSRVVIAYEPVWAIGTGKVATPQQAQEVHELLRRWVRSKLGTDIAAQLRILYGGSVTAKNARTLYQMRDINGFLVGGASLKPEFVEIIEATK

| inhibition [1] [%] | Ratio [2] | Compound | Activity (Trypanosoma cruzi) |
| --- | --- | --- | --- |
| 0 | > 4 | CC1(C)[N+]([O-])=c2ccc(/C=C/c3ccccc3)cc2=[N+]1[O-] | Active |
| 0 | > 4 | CCCCCCCCOC(=O)N/N=C/C=C/c1ccc([N+](=O)[O-])o1 | Active |
| 18 | > 4 | Cc1ccc2c(c1)=[N+]([O-])C(C)[N+]=2[O-] (stereo unspecified) | Active |
| 25 | > 4 | CC(=O)Oc1c(C)c(C)c2c(c1C)CCC(C)(C(=O)NCCOc1c(S(=O)(=O)c3ccccc3)no[n+]1[O-])O2 (stereo unspecified) | Active |
| 17 | > 4 | CC(=O)CC(=O)Nc1ccccc1 | Active |
| 14 | > 4 | C=CCNC(=S)N/N=C/c1ccc2no[n+]([O-])c2c1 | Active |
| 5 | > 4 | COCCNC(=O)N/N=C/c1ccc([N+](=O)[O-])o1 | Active |
| 39 | > 4 | CCCCCCOC(=O)N/N=C/C=C/c1ccc([N+](=O)[O-])o1 | Active |
| 58 | > 4 | C=CCNC(=S)N/N=C/c1ccc([N+](=O)[O-])s1 | Active |
| 0 | > 4 | COC(=O)N/N=C/c1ccc([N+](=O)[O-])o1 | Active |
| 31 | > 4 | CC1(C)[N+]([O-])=c2ccc(CN3CCN(C/C=C/c4ccccc4)CC3)cc2=[N+]1[O-] | Active |
| 2 | > 4 | C=CCNC(=S)N/N=C/c1cccs1 | Active |
| 29 | > 4 | N#Cc1c2ccccc2[n+]([O-])n1-c1ccc([N+](=O)[O-])cc1 | Active |
| 32 | > 4 | COc1ccc(C=O)cc1-c1cc(C=O)ccc1O | Active |
| 28 | > 4 | Cc1nnc[n+]([O-])c1/C=C/c1ccc([N+](=O)[O-])s1 | Active |
| 0 | > 4 | [O-][n+]1onc2ccc(CSCCO)cc21 | Active |
| 12 | > 4 | [O-][N+]1=c2ccccc2=[N+]([O-])C12CCCC2 | Active |
| 0 | > 4 | O=C(N/N=C/c1ccc([N+](=O)[O-])o1)N1CCOCC1 | Active |
| 1 | > 4 | CCCCNC(=O)N/N=C/C=C/c1ccc([N+](=O)[O-])o1 | Active |
| 0 | > 4 | CCOC(=O)c1[nH]c(=O)n(CCc2ccccc2)c1C | Active |
| 56 | > 4 | [O-][N+]1=c2cc(Cl)c(Cl)cc2=[N+]([O-])C12CCCC2 | Active |

| inhibition [1] [%] | Ratio [2] | Compound | Activity (Trypanosoma cruzi) |
| --- | --- | --- | --- |
| 32 | > 4 | CC(=O)NCc1ccccc1 | Active |
| 38 | > 4 | Cc1nnc[n+]([O-])c1/C=C/c1ccc([N+](=O)[O-])o1 | Active |
| 17 | > 4 | O=[N+]([O-])c1ccc(/C=N/NC(=S)Nc2ccccc2)o1 | Active |
| 17 | > 4 | CCCCCCOC(=O)N/N=C/c1no[n+]([O-])c1C | Active |
| 50 | > 4 | O=C(CCl)Oc1ccc2c(c1)[n+]([O-])c1cc(Br)ccc1[n+]2[O-] | Active |
| 0 | > 4 | CCCCNS(=O)(=O)NCCCC | Active |
| 7 | > 4 | O=C(c1ccc2no[n+]([O-])c2c1)N1CCOCC1 | Active |
| 29 | > 4 | O=C(/C=C/c1ccc2c(c1)OCO2)c1ccccc1O | Active |
| 38 | > 4 | Cc1nncnc1CC(c1ccc([N+](=O)[O-])cc1)[N+]1([O-])CCOCC1 (stereo unspecified) | Active |
| 33 | > 4 | O=C(/C=C/c1ccccc1)c1ccccc1 | Active |
| 25 | > 4 | CCCCNC(=O)/C=C/c1ccc([N+](=O)[O-])o1 | Active |
| 48 | > 4 | C=C(C)CNC(=O)Oc1ccccc1 | Active |
| 34 | > 4 | O=[N+]([O-])c1ccc(/N=C/c2ccccc2[N+](=O)[O-])cc1 | Active |
| 12 | > 4 | O=[N+]([O-])c1ccc2c(c1)c(OCc1ccccc1)nn2CCOCCN1CCSCC1 | Active |
| 0 | > 4 | COCCNC(=O)N/N=C/C=C/c1ccc([N+](=O)[O-])o1 | Active |
| 13 | > 4 | NC(=O)N/N=C/C=C/c1ccc([N+](=O)[O-])o1 | Active |
| 3 | > 4 | CCOC(=O)/C=C/c1ccc([N+](=O)[O-])o1 | Active |
| 38 | > 4 | CCCCNC(=O)N/N=C/c1ccc2no[n+]([O-])c2c1 | Active |
| 0 | > 4 | O=C1CC(=O)N(CCc2ccccc2)S(=O)(=O)N1CCc1ccccc1 | Active |
| 28 | > 4 | [O-][n+]1onc2ccc(/C=C/[S+]([O-])c3ccccc3)cc21 (stereo unspecified) | Active |
| 0 | > 4 | N#Cc1ccc(C=Cc2ccc3no[n+]([O-])c3c2)cc1 | Active |

| inhibition [1] [%] | Ratio [2] | Compound | Activity (Trypanosoma cruzi) |
| --- | --- | --- | --- |
| 4 | > 4 | CCCCCCNC(=O)N/N=C/c1c(-c2ccccc2)no[n+]1[O-] | Active |
| 26 | > 4 | C=CCNC(=S)N/N=C/C=C/c1ccc([N+](=O)[O-])s1 | Active |
| 64 | > 4 | Nc1ccc2c(c1)[n+]([O-])c1cc(Cl)ccc1[n+]2[O-] | Active |
| 23 | > 4 | CC1(C)[N+]([O-])=c2ccc(/C=C/c3ccc4c(c3)OCO4)cc2=[N+]1[O-] | Active |
| 0 | > 4 | NC1=NS(=O)(=O)N=C(N)C1 | Active |
| 51 | > 4 | O=C1C(=Cc2ccc([N+](=O)[O-])cc2)C(=O)N(C2CCCCC2)S(=O)(=O)N1C1CCCCC1 | Active |
| 3 | > 4 | COC(=O)N/N=C/c1ccc2no[n+]([O-])c2c1 | Active |
| 73 | > 4 | NC(=O)N/N=C/c1ccc2no[n+]([O-])c2c1 | Active |
| 40 | > 4 | Cc1nnc[n+]([O-])c1/C=C/c1ccc2c(c1)OCO2 | Active |
| 35 | > 4 | O=[N+]([O-])c1ccc2c(c1)[n+]([O-])c1n2CCC1 | Active |
| 2 | > 4 | Cc1no[n+]([O-])c1/C=N/NC(N)=O | Active |
| 29 | > 4 | Cc1nnsc1CO | Active |
| 0 | > 4 | CCCN(CCOCCn1nc(OCc2ccccc2)c2cc([N+](=O)[O-])ccc21)CCC(C)C1CC=C(C)CC1 (stereo unspecified) | Active |
| 0 | > 4 | CCCCCCNS(=O)(=O)NCCCCCC | Active |
| 0 | > 4 | O=C(/C=C/c1ccco1)N1CCN(C/C=C/c2ccccc2)CC1 | Active |
| 45 | > 4 | O=C(N/N=C/C=C/c1ccc([N+](=O)[O-])o1)Oc1ccccc1 | Active |
| 21 | > 4 | O=C(Oc1ccccc1)N1CCN(C/C=C/c2ccccc2)CC1 | Active |
| 26 | > 4 | Cc1nnc(C)[n+]([O-])c1/C=C/c1ccc(N(C)C)cc1 | Active |
| 5 | > 4 | [O-][n+]1onc2ccc(/C=C\c3ccc(Cl)cc3)cc21 | Active |
| 16 | > 4 | Cn1c2ccc(Cl)cc2c(-c2ccccc2)[n+]1[O-] | Active |
| 0 | > 4 | O=C(CN1C(=O)c2ccccc2C1=O)c1ccccc1 | Active |

| Compound | inhibition [1] [%] | Ratio [2] | Activity (Trypanosoma cruzi) |
| --- | --- | --- | --- |
| CNC(=S)N/N=C/c1ccc([N+](=O)[O-])o1 | 22 | > 4 | Active |
| COc1ccc(NCc2c(-c3ccccc3)no[n+]2[O-])cc1 | 39 | > 4 | Active |
| CCNC(=S)N/N=C/c1ccc([N+](=O)[O-])o1 | 3 | > 4 | Active |
| CCNC(=S)N/N=C/C=C/c1ccc([N+](=O)[O-])o1 | 21 | > 4 | Active |
